Test results as given in paper PMC10494472 (Saudi Pharmaceutical Journal : SPJ, 2023).

How the values were obtained:
Type in all cases: biochemical
α-glucosidase (maltase) = α-glucosidase (maltase) (Saccharomyces cerevisiae, UniProt P53341); assay: α-glucosidase inhibition assay
FAS from chicken liver = FAS from chicken liver (Gallus gallus, UniProt P12276); assay: FAS inhibition assay
Summary of the method: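 Chicken liver FAS (10 µg) with test compound (10–200 µg/mL) in 100 mM potassium phosphate buffer containing 1 mM dithiothreitol, 1 mM EDTA, 10 µM malonyl-CoA, 3 µM acetyl-CoA and 35 µM NADPH. Activity was followed at 37 °C as the change in NADPH absorbance at 340 nm. The blank omitted the enzyme.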

XO = XO (Bos taurus, UniProt P80457); assay: XO inhibition assay
Sequence of XO (P80457 whole entry): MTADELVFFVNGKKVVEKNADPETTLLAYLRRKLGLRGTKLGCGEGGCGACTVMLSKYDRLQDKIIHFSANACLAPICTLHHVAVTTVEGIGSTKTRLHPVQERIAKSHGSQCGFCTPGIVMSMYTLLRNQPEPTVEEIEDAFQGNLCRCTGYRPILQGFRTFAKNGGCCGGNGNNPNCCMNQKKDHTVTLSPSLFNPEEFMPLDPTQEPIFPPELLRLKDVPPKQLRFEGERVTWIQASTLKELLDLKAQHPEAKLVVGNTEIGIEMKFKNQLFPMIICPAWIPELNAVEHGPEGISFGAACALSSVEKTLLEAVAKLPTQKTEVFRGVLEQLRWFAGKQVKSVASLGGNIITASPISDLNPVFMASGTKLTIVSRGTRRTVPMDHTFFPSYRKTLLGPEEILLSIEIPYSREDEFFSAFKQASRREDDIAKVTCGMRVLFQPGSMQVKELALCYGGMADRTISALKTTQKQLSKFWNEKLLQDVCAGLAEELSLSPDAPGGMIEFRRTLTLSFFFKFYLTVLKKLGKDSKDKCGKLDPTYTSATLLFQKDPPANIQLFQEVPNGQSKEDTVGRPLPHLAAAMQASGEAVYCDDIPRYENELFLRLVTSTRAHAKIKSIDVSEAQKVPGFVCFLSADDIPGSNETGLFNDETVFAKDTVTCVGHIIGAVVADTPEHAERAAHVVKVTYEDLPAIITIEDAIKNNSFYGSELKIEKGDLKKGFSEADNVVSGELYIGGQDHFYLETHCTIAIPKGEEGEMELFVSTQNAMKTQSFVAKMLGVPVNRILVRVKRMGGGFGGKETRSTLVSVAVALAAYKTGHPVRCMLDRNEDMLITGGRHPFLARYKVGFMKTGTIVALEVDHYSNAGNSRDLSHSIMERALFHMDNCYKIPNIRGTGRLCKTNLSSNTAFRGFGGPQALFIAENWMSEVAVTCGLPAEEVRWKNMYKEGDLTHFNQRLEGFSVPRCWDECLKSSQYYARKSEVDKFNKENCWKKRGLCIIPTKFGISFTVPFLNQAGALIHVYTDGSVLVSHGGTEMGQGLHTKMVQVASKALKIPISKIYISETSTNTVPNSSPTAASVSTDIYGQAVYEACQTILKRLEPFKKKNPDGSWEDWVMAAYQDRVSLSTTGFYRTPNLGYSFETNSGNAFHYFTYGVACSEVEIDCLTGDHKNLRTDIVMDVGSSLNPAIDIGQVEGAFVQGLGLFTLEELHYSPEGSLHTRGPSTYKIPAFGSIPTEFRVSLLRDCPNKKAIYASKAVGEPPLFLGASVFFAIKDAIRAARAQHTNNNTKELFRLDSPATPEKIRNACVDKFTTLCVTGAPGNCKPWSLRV

Sequence of FAS from chicken liver (P12276 whole entry): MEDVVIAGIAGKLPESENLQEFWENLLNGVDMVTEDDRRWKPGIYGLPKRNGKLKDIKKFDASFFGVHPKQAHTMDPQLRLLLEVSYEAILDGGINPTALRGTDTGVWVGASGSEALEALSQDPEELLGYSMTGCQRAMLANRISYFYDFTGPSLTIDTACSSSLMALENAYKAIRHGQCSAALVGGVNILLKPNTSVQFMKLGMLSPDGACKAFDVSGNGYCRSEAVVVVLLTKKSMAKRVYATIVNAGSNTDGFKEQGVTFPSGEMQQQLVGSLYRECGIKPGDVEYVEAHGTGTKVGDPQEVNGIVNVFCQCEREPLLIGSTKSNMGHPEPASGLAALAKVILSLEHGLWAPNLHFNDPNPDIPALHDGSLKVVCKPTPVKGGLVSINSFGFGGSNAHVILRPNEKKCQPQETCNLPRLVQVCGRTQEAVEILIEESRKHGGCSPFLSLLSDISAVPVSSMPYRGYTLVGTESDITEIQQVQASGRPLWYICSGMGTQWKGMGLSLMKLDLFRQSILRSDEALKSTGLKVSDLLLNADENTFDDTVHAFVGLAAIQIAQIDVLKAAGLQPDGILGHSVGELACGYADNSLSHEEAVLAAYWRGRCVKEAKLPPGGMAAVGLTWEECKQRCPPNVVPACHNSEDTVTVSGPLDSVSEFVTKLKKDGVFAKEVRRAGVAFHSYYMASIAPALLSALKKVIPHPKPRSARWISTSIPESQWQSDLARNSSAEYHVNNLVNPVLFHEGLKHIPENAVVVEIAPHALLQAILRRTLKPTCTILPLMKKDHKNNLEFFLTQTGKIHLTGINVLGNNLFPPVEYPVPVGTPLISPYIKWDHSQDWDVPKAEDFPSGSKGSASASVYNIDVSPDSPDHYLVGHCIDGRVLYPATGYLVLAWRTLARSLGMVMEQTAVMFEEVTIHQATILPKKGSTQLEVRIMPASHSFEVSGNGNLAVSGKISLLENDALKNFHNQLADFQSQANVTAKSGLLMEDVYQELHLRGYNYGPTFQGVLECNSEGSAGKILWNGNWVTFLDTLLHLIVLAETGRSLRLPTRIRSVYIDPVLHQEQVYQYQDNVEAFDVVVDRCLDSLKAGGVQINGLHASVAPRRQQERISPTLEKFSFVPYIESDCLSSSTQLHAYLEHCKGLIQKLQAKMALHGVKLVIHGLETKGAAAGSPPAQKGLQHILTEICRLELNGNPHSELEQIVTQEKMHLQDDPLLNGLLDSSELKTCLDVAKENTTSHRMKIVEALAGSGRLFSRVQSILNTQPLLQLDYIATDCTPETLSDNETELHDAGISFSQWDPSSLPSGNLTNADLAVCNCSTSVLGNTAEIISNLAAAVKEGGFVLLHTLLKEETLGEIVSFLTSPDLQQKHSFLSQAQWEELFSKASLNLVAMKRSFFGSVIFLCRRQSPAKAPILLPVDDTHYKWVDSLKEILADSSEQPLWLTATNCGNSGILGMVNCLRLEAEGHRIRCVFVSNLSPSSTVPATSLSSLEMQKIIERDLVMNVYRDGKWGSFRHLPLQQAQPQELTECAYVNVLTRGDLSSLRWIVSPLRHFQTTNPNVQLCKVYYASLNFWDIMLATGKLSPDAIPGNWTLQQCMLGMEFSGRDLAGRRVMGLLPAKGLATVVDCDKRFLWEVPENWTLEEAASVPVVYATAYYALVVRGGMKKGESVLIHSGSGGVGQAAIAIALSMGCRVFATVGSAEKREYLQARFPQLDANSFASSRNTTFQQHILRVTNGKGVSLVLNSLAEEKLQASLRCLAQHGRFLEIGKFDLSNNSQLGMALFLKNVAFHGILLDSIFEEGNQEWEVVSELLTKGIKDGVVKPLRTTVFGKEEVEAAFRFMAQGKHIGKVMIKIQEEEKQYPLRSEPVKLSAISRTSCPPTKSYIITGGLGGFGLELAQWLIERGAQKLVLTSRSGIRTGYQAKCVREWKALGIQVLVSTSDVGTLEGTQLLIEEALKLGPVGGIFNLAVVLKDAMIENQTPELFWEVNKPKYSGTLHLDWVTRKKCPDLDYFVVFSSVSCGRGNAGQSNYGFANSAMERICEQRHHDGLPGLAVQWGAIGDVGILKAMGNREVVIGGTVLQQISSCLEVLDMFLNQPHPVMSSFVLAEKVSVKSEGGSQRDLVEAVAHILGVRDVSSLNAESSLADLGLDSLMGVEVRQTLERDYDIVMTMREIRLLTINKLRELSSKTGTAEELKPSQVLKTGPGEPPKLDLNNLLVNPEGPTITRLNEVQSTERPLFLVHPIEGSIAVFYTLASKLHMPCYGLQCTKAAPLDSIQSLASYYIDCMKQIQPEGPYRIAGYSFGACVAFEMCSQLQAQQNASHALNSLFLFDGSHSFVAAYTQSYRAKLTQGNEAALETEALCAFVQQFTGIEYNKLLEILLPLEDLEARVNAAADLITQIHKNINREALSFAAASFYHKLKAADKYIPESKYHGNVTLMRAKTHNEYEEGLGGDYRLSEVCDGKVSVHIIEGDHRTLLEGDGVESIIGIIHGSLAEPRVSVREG
Sequence of α-glucosidase (maltase) (P53341 whole entry): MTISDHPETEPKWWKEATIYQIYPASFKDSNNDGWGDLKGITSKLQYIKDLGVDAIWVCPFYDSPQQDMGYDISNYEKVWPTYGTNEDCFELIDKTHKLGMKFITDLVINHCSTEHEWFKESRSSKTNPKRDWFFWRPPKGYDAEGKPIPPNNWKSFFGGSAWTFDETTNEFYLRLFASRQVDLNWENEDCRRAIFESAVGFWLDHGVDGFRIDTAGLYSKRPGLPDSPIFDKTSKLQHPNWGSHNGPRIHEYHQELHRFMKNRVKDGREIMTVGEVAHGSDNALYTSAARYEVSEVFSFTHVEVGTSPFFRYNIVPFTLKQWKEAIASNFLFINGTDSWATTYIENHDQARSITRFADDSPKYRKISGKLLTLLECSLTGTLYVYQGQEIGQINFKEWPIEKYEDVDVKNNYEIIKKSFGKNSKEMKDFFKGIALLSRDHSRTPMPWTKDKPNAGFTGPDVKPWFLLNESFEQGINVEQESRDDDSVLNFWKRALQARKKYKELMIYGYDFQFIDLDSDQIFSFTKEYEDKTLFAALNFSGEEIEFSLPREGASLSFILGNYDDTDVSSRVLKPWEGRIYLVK

IC50 (α-glucosidase (maltase)) | IC50 (FAS from chicken liver) | IC50 (XO) | Structure (SMILES)
101 µM | 98.3 µM | 109 µM | C=C(C)[C@@H]1CC[C@]2(C)CC[C@]3(C)[C@H](CC[C@@H]4[C@@]5(C)CC[C@H](O)C(C)(C)[C@@H]5CC[C@]43C)[C@@H]12 [Compound 1, lupeol]
88 µM | 63.2 µM | 69.9 µM | C=C(C)[C@@H]1CC[C@]2(CO)CC[C@]3(C)[C@H](CC[C@@H]4[C@@]5(C)CC[C@H](O)C(C)(C)[C@@H]5CC[C@]43C)[C@@H]12 [Compound 2, betulin]
 | 43.6 µM |  | COc1ccc(-c2cc(=O)c3c(O)cc(O)c(-c4cc(-c5cc(=O)c6c(O)cc(O)cc6o5)ccc4O)c3o2)cc1 [Compound 3, podocarpusflavone A]
92.8 µM | 75 µM |  | O=c1cc(-c2ccc(O)c(-c3c(O)cc(O)c4c(=O)cc(-c5ccc(O)cc5)oc34)c2)oc2cc(O)cc(O)c12 [Compound 4, amentoflavone]
